We go through 19 compounds from ChEMBL document CHEMBL1135143, “Discovery and evaluation of N-(triazin-1,3,5-yl) phenylalanine derivatives as VLA-4 integrin antagonists” (Bioorg Med Chem Lett, 2002).

Series [1] deals with T1, Integrin alpha-4/beta-1 (Homo sapiens, UniProt P05556+P13612). In words: Inhibition of VLA-4 expressed in Jurkat cell line, in a cell-based adhesion assay. In outline:
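VLA-4-expressing Jurkat cells incubated 30 min at 37 °C with test compound on plates carrying human two-domain VCAM-1-Fc captured by anti-human Fc; after washing, adherent cells stained with Rose Bengal.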

Series [2] can be described thus: Compound was evaluated for rate of clearance by using IPRL (Isolated Perfused Rat Liver). The series is classed as ADME.
In series [3] the target is T1, Integrin alpha-4/beta-1. In words: Inhibition of VLA-4 from HL60 lysate in a protein-based ligand binding assay. Summed up:
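Compounds titrated into two-domain VCAM-Fc-Ig solution, then added to VLA-4-coated wells; TBS, 1% BSA, 1 mM MnCl2, 0.1% Tween, 2 h room temperature. After washing, bound VCAM detected with peroxidase-coupled anti-human Fc.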

In general, IC50 refers to the point on the concentration scale where inhibition reaches its midpoint.

T1 sequence (P05556 whole entry): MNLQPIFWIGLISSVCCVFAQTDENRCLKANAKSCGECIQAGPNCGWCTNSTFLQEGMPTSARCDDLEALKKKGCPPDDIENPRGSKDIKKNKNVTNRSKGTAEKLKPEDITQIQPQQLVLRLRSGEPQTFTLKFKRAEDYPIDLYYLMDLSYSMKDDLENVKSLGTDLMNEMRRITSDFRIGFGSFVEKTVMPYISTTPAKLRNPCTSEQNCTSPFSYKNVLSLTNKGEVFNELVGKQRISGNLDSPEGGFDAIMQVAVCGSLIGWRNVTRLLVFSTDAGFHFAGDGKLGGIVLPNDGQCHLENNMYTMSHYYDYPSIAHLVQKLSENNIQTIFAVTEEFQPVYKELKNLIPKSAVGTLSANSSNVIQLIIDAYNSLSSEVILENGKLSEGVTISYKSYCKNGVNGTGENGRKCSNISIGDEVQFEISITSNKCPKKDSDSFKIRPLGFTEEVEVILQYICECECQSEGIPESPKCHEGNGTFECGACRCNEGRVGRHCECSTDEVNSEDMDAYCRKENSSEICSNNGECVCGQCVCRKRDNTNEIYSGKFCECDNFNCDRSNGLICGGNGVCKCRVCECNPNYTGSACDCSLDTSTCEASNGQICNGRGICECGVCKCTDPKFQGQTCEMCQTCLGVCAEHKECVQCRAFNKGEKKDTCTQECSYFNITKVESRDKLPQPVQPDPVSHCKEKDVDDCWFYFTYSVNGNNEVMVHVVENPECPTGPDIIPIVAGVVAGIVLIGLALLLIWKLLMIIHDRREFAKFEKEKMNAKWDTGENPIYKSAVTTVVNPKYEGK
T1 sequence (P13612 whole entry): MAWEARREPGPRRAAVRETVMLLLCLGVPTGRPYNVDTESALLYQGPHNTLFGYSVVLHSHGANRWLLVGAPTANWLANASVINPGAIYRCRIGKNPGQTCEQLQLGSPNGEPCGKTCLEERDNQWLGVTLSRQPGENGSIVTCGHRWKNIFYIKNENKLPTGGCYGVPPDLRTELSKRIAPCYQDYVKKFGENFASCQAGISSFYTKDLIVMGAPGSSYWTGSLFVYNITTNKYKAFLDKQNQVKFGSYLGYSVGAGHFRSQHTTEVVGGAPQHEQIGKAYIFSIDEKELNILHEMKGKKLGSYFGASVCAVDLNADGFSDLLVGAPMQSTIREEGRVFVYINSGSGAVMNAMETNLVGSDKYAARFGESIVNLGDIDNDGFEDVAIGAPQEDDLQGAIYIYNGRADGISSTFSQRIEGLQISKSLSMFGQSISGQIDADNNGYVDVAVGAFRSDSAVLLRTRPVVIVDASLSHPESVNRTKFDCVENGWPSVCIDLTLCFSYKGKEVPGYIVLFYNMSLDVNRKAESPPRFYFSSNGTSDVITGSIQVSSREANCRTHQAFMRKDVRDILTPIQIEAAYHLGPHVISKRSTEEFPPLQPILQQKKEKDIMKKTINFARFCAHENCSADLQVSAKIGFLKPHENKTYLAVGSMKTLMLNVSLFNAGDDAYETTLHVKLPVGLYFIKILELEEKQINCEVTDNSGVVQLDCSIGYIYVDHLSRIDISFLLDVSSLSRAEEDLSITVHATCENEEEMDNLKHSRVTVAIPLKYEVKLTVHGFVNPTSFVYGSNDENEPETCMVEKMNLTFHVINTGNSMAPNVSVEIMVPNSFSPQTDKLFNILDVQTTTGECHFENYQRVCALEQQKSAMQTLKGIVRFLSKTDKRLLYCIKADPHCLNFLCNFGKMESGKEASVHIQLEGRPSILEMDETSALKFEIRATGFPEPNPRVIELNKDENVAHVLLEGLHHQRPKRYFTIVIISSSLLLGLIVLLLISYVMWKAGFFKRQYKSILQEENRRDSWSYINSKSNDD

As to `COc1nc(N[C@@H](Cc2ccc(NC(=O)c3c(Cl)cccc3Cl)cc2)C(=O)O)nc(OC)n1`, the 50% inhibitory concentration (IC50) against Integrin alpha-4/beta-1 [1] stood at 4000 nM; at Integrin alpha-4/beta-1 [3], 30 nM. The k el in series [2] is 0.000194 s⁻¹.
Turning to `COc1nc(N[C@@H](Cc2ccc(NC(=O)c3c(F)cccc3C(F)(F)F)cc2)C(=O)O)nc(OC)n1`, the half-maximal inhibitory concentration (IC50) against Integrin alpha-4/beta-1 [1] amounted to 4600 nM; at Integrin alpha-4/beta-1 [3], 50 nM. Besides, the k el in series [2] was 0.000167 s⁻¹.
On to `COc1nc(N[C@@H](Cc2ccc(NC(=O)c3c(Cl)cncc3Cl)cc2)C(=O)O)nc(OC)n1`, for which the half-maximal inhibitory concentration (IC50) is 900 nM on Integrin alpha-4/beta-1 [1] and 8 nM at Integrin alpha-4/beta-1 [3]. This compound had a k el in series [2] of 0.000306 s⁻¹.
On to `COc1nc(N[C@@H](Cc2ccc(NC(=O)c3c(Cl)cncc3Cl)cc2)C(=O)O)nc(N2CCOCC2)n1`, for which the results for the IC50 against Integrin alpha-4/beta-1 [1] and at Integrin alpha-4/beta-1 [3] were 510 nM and 14 nM, respectively.
On to `COc1nc(N[C@@H](Cc2ccc(NC(=O)c3c(Cl)cncc3Cl)cc2)C(=O)O)nc(Oc2ccccc2)n1`, for which the half-inhibitory concentration (IC50) on Integrin alpha-4/beta-1 [1] stood at 320 nM; on Integrin alpha-4/beta-1 [3] it was 30 nM. This compound gave a k el in series [2] of 0.000167 s⁻¹.
Take `CCCOc1nc(N[C@@H](Cc2ccc(NC(=O)c3c(Cl)cncc3Cl)cc2)C(=O)O)nc(OC)n1`: the half-maximal inhibitory concentration (IC50) against Integrin alpha-4/beta-1 [1] is 300 nM; at Integrin alpha-4/beta-1 [3] it was 45 nM. Also, the k el in series [2] is 0.000639 s⁻¹.
On to `O=C(Nc1ccc(C[C@H](NC(=O)c2c(Cl)cncc2Cl)C(=O)O)cc1)c1c(Cl)cncc1Cl`, for which the results for the 50% inhibitory concentration (IC50) against Integrin alpha-4/beta-1 [1] and on Integrin alpha-4/beta-1 [3] were 0.5 nM and 0.9 nM, respectively. In addition, the k el in series [2] is 0.00108 s⁻¹.
On to `COc1nc(N[C@@H](Cc2ccc(OCc3c(Cl)cccc3Cl)cc2)C(=O)O)nc(OC)n1`, for which, in series [2], the k el was 0.000611 s⁻¹. Further, the IC50 on Integrin alpha-4/beta-1 [3] was 1500 nM.
In the case of `CCCNc1nc(N[C@@H](Cc2ccc(NC(=O)c3c(Cl)cncc3Cl)cc2)C(=O)O)nc(OC)n1`, the half-maximal inhibitory concentration (IC50) against Integrin alpha-4/beta-1 [1] turned out to be 740 nM; at Integrin alpha-4/beta-1 [3] it was 25 nM. This compound also showed a k el in series [2] of 0.000667 s⁻¹.
Turning to `COc1nc(NCCO)nc(N[C@@H](Cc2ccc(NC(=O)c3c(Cl)cncc3Cl)cc2)C(=O)O)n1`, the IC50 against Integrin alpha-4/beta-1 [1] is 320 nM; at Integrin alpha-4/beta-1 [3], 7 nM. This compound gave a k el in series [2] of 0.0005 s⁻¹.
Turning to `CC(=O)N1CSC[C@@H]1C(=O)N[C@@H](Cc1ccc(NC(=O)c2c(Cl)cncc2Cl)cc1)C(=O)O`, the concentration for half-maximal inhibition (IC50) at Integrin alpha-4/beta-1 [1] was found to be 0.5 nM; on Integrin alpha-4/beta-1 [3], 0.6 nM. The same compound gave a k el in series [2] of 0.00103 s⁻¹.
In series [2], `O=C(Nc1ccc(C[C@H](Nc2cc(Cl)ncn2)C(=O)O)cc1)c1c(Cl)cncc1Cl` had a k el of 0.000583 s⁻¹.
Regarding `CCN(CC)c1nc(N[C@@H](Cc2ccc(NC(=O)c3c(Cl)cncc3Cl)cc2)C(=O)O)nc(OC)n1`, the results for the half-maximal inhibitory concentration (IC50) against Integrin alpha-4/beta-1 [1] and at Integrin alpha-4/beta-1 [3] were 1620 nM and 70 nM, respectively.
As for `O=C(Nc1ccc(C[C@H](Nc2ccc([N+](=O)[O-])cn2)C(=O)O)cc1)c1c(Cl)cncc1Cl`, in series [2], the k el was 0.000278 s⁻¹.
Consider `COc1nc(N[C@@H](Cc2ccc(NC(=O)c3c(Cl)cncc3Cl)cc2)C(=O)O)nc(N2CCC(C(=O)O)CC2)n1`, for which the IC50 worked out at 240 nM at Integrin alpha-4/beta-1 [1] and 6 nM on Integrin alpha-4/beta-1 [3]. This compound also had a k el in series [2] of 0.000583 s⁻¹.
As for `CCCOc1nc(N[C@@H](Cc2ccc(NC(=O)c3c(Cl)cncc3Cl)cc2)C(=O)O)nc(OCCC)n1`, the half-maximal inhibitory concentration (IC50) worked out at 740 nM against Integrin alpha-4/beta-1 [1] and 50 nM at Integrin alpha-4/beta-1 [3]. This compound gave a k el in series [2] of 5.56e-05 s⁻¹.
The like results for `COc1nc(N[C@@H](Cc2ccc(NC(=O)c3c(Cl)cncc3Cl)cc2)C(=O)O)nc(N(C)C)n1` were, in that order, 590 nM, 16 nM and 0.000306 s⁻¹.
In the case of `COc1nc(N[C@@H](Cc2ccc(N(C)C(=O)c3c(Cl)cncc3Cl)cc2)C(=O)O)nc(OC)n1`, the IC50 on Integrin alpha-4/beta-1 [3] is 5500 nM.
For the compound `COc1nc(N[C@@H](Cc2ccc(NC(=O)c3c(Cl)cncc3Cl)cc2)C(=O)O)nc(N2CCNCC2)n1`, the values for the 50% inhibitory concentration (IC50) on Integrin alpha-4/beta-1 [1] and on Integrin alpha-4/beta-1 [3] were 1000 nM and 25 nM, respectively. Also, the k el in series [2] is 0.000583 s⁻¹.
